STAT1 activator = STAT1 signaling activation | NIH 3T3 STAT1-luciferase reporter, IFN-gamma, luminescence; 100% = IFN-gamma alone, no compound | activation (% of control), % at 5.5 µM | 2.6% of 200,000 active | AID 932;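 active means activation above the screen-wide mean activation plus 3 SD, cut at about 130% in these data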;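 further: raw ratio to IFN-gamma control signal so 100% means no change and 0% no light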
Wee1 stabilizer = human Wee1 degradation inhibition, primary screen; AID 1321; P30291; 1.2% of 220,000 active; HeLa Luc-Wee1K328M stability, luciferase luminescence; 100% = proteasome inhibitor MG132 effect; reporter increase, % at 5 µM;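 active means activation above the mean of all tested compounds plus 3 SD, set per screening run, cut at about 8.8% in these data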;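 further: cells exposed to compound for 20 h before luminescence read; 0% = DMSO alone and 100% = MG132 at 30 µM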
NF-kB expr up = raises NF-kB expression in human neuronal cells; NF-kB reporter expression; hits give high values; fold change at 12.5 µM; 1.6% of 190,000 active; in the data active means fold change above about 3.3
APP 5'UTR act = APP 5'UTR luciferase reporter activation | SH-SY5Y APP 5'UTR luciferase reporter, luminescence; zero percent = DMSO vehicle wells | activation, % at 2 µM | 1% of 190,000 active;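 active means activation above a set limit, based on mean plus 3 SD of controls, cut at about 140% in these data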
Mdm2 ligase inh = inhibitors of human Mdm2 E3 ubiquitin ligase; Q00987; cell-based MDM2 ubiquitination luciferase reporter, 2 h; 0 = plate control, 100 = twice control, blank-subtracted; signal enhancement, % at 5 µM; 0.11% of 210,000 active;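 active means signal enhancement of 30% or more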;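 further: luminescence tracks abundance of the self-degrading MDM2-luciferase fusion protein; higher signal means inhibition of MDM2 E3 ligase activity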
Target sequence (Q00987 whole entry, looked up, the tested form may be a part): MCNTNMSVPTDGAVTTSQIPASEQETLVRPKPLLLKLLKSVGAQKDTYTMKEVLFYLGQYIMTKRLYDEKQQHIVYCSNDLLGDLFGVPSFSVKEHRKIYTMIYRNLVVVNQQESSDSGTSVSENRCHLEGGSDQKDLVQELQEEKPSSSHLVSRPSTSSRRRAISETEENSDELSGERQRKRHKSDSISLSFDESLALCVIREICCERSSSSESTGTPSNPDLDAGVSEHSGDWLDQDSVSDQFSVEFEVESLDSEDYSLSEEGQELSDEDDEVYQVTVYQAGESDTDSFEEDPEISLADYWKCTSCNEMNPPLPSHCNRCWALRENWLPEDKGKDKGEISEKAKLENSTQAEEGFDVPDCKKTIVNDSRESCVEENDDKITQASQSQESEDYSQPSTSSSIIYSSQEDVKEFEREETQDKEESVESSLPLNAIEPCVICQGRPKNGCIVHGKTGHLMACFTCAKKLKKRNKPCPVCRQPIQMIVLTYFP
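Material: Stable MDM2–luciferase fusion reporter cells | Amount: 2000 cells seeded into each well | Dosing: One concentration, 5 µM, with 0.2% DMSO | Incubation: 4 h cell settling then 2 h compound exposure, 37 °C | Measured by: Luciferase luminescence | Read-out basis: % enhancement relative to plate controls after blank subtraction | Benchmarks: Control and blank well means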
p97 inhibitor = inhibitors of human p97 ATPase; P55072; recombinant p97 ATPase, Kinase-Glo ATP luminescence, 3 h; inhibition, % at 8 µM; 0.42% of 220,000 active; AID 1481; in the data active means inhibition above about 15%;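 further: 0% = DMSO vehicle and 100% = wells lacking enzyme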
* hit, by the source's call; . = no result given. In the library only some 4.6% were active in any assay of this set; here they are far more common.

SMILES | STAT1 activator | Wee1 stabilizer | NF-kB expr up | APP 5'UTR act | Mdm2 ligase inh | p97 inhibitor
CC(C)n1c(NCc2ccc(N(C)C)cc2)nc2ccccc21 | 96 | 3 | 1.7 | -11 | 4 | 1
CCC(=O)Oc1ccc(-c2cnc3ccccc3n2)cc1 | 142* | 2 | 6.8* | 175* | -22 | 0
O=C(NCC1CCCO1)c1ccccc1 (centres undefined) | 104 | 3 | 1.2 | -15 | 9 | 2
Cc1nn(-c2nnc(NCc3ccccc3)nn2)c(C)c1Br | 112 | 2 | 1.6 | 24 | 34* | -1
O=C(c1ccc(-c2ccc([N+](=O)[O-])cc2Cl)o1)N1CCOCC1 | 133* | 11* | 1.9 | 25 | 5 | 3
CCNC(=O)Nc1nc2ccccc2s1 | 146* | 1 | 2.6 | 77 | 7 | 0
O=C(COc1ccccc1[N+](=O)[O-])Nc1cccnc1 | 123 | 2 | 1.9 | -1 | -1 | 6
S=C(N/N=C/c1ccccc1)N1CCOCC1 | 112 | 3 | 1.2 | 14 | -3 | -2
CCCCNC(=O)N1CCN(Cc2ccc(F)cc2)CC1 | 99 | -2 | 1 | 7 | -6 | 5
Cc1cccnc1NC(=O)Nc1ccc(F)cc1 | 136* | 2 | 2 | -2 | -2 | 3
Cc1cccc(NC(=O)c2ccoc2C)n1 | 103 | 8 | 1.3 | 16 | -4 | -3
Cc1ccc(NC(=O)c2ccc(OCC3CCCO3)cc2)cc1 (centres undefined) | 136* | 1 | 3.4* | 108 | -30 | 1
Cc1ccc(S(=O)(=O)N2CCC(C(=O)Nc3nnc(-c4ccco4)s3)CC2)cc1 | 103 | 1 | 0.94 | 1 | -7 | 6
N/C(=N\OC(=O)COc1ccc(Cl)cc1Br)c1cccnc1 | 146* | 3 | 2.9 | 87 | -8 | 2
O=C(OCc1ccccc1F)c1ccc2c(c1)-c1ccccc1C2=O | 108 | 3 | 4.1* | 26 | -20 | 2
NS(=O)(=O)c1ccc(CCNC(=O)CSc2nc3ccsc3c(=O)n2CC2CCC(C(=O)O)CC2)cc1 (centres undefined) | 97 | 11* | 1.1 | 15 | -3 | -1
CCCC1(C(=O)O)NC(c2ccc(OC)cc2O)C2C(=O)N(c3ccc(OC)cc3)C(=O)C21 (centres undefined) | 107 | -2 | 1 | 2 | -19 | 3
O=C(Cc1cccs1)N/N=C/C(Cl)=C/c1ccccc1 | 147* | 0 | 1.1 | 65 | -5 | 1
O=C(Cc1ccccc1)Nc1nonc1NC(=O)c1ccccc1 | 92 | 1 | 3.7* | 16 | 11 | -1
COc1ccc2nc(SCC(=O)N3CCCCC3)c(C#N)cc2c1 | 131* | 2 | 1.5 | 15 | 3 | 5
O=C(Nc1ccc2nn(-c3ccccc3)nc2c1)c1cccs1 | 136* | -2 | 1.5 | 74 | -15 | 1
O=C(Nc1ccccn1)c1cc(-c2cccc(Cl)c2)nc2ccccc12 | 94 | -2 | 1.1 | -17 | -16 | -3
c1ccc(Sc2ncnc3c2oc2ccccc23)cc1 | 144* | -1 | 2.5 | 60 | -24 | -4
Cc1nc(SCc2ccccc2)nc2c1CCC2 | 148* | -1 | 2.5 | 115 | -16 | -1
CCN1C(=O)S/C(=C\c2ccc(N3CCOCC3)cc2C)C1=O | 144* | 3 | 1.4 | 34 | -27 | 2
SMILES | STAT1 activator | Wee1 stabilizer | NF-kB expr up | APP 5'UTR act | Mdm2 ligase inh | p97 inhibitor
O=[N+]([O-])c1ccc(/C=C/c2ccc3ccccc3n2)cc1 | 51 | -2 | 5.2* | 165* | -66 | -1
O=C(O)c1ccc(OCc2cn3ccccc3n2)cc1 | . | -1 | . | . | . | -1
CC(=O)Nc1ccc(NC(=O)/C=C/c2ccc3c(c2)OCO3)cc1 | 108 | 0 | 1.3 | 32 | -4 | 3
O=C(O)/C=C(\Oc1ccccc1)C1(O)CCCCC1 | . | 0 | . | . | -13 | 1
NS(=O)(=O)c1ccc(N/C=C/C(=O)c2ccc(Br)cc2)cc1 | 143* | 0 | 1.4 | 49 | -9 | 4
O=c1[nH]c(CSc2ccccn2)nc2c1cnn2-c1ccccc1 | 111 | -4 | 1.4 | 22 | -1 | -9

Bioassay records as filed in PubChem BioAssay.
